Shown are actives, neighbours in structure and some others; about 3% of the full set was active somewhere.
SENP7 block – SENP7 protease inhibition; actives 1.5% (n = 330,000); recombinant SENP7, Z-RLRGG-aminoluciferin luminescence, 40 min; Q9BQF6; inhibition, % at 5 µM; AID 434973;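 active = inhibition above about 50% at the single test dose, limit read from the data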
UBC13 inh – human UBC13 polyubiquitination inhibition; P61088; UBC13 polyubiquitin chain formation, TR-FRET; inhibition, % at 20 µM; actives 0.47% (n = 330,000); in the data active = inhibition above about 45%, passing the limit was not always enough
SENP6 block – inhibitors of human SENP6 protease; Q9GZR1; Recombinant SENP6 catalytic domain, aminoluciferin luminescence; inhibition, % at 10 µM; actives 1.8% (n = 330,000); AID 2599;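 active = inhibition above about 50% at the single tested dose, limit read from the data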
SENP8 block-1 – inhibitors of human SENP8 protease | Q96LD8 | recombinant SENP8, Nedd8 substrate fluorescence | inhibition, % at 20 µM | actives 0.64% (n = 360,000); in the data active = inhibition mostly above about 40%, no sharp cut-off; inactive = mostly below about 27%
SENP8 block-2 – inhibitors of human SENP8 protease | purified SENP8, Z-RLRGG-aminoluciferin cleavage, luminescence | AID 2540 | inhibition, % at 10 µM | actives 1.2% (n = 330,000); in the data active = inhibition above about 50%
Apaf-1 inh – inhibitors of human Apaf-1 apoptosome. reconstituted apoptosome caspase-3 activity, DEVD-Rh110 fluorescence. inhibition, % at 20 µM. actives 0.71% (n = 330,000). AID 489030; active = inhibition of at least 40% at 20 µM
Target sequence (O14727 whole entry, looked up): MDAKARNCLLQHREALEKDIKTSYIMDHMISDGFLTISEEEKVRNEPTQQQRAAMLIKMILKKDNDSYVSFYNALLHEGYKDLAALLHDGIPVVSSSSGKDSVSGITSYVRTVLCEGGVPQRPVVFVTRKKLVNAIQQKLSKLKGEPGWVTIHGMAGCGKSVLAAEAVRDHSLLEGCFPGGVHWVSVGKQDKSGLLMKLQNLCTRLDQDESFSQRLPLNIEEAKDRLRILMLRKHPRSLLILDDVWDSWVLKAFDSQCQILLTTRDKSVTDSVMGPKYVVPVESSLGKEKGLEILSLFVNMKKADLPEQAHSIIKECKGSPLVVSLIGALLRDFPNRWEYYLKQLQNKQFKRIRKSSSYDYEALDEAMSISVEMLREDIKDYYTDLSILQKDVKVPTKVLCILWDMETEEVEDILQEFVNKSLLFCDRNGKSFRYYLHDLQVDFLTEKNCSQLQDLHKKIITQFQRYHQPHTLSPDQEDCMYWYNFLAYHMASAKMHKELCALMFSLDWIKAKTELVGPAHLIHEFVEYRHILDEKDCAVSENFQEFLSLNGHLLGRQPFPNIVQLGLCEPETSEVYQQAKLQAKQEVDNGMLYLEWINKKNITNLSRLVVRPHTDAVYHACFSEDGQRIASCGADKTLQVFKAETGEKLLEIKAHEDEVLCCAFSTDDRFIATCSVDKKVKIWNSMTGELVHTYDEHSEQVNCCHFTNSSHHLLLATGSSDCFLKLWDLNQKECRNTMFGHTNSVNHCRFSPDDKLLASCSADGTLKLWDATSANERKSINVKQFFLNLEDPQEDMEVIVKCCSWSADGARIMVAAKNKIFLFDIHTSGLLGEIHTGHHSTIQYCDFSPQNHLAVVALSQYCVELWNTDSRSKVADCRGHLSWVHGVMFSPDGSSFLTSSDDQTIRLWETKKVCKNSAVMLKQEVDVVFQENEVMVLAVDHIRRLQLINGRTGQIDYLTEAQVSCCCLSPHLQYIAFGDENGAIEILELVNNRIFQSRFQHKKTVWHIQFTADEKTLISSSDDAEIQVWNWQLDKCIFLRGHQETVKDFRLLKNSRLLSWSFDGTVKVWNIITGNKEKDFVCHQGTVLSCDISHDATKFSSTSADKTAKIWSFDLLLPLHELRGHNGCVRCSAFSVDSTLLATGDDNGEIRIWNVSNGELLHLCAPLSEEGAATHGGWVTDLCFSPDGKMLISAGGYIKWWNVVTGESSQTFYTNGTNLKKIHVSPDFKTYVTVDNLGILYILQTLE
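detection = Rh110 fluorescence intensity | test system = biochemical Apaf-1 apoptosome reconstitution | also added = cytochrome c and DEVD-Rh110 substrate | schedule = 30 min plus 50 min, RT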
Casp3 UBC13 ctr – caspase-3 inhibition (UBC13 counter-screen); shares compounds with UBC13 inh; Recombinant caspase-3, Caspase-Glo 3/7 luminescence, 60 min; inhibition, % at 20 µM; actives 4% (n = 1,400); AID 488856;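 active = mean inhibition across replicates above about 26%, limit read from the data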
UBC13 conf – confirmation of human UBC13 polyubiquitin inhibitors | inhibition, % at 10 µM | shares compounds with UBC13 inh | AID 488859 | UBC13 polyubiquitination, TR-FRET, biochemical | actives 68% (n = 1,400); in the data active = inhibition above about 45%
Apaf-1 inh conf – confirmation of Apaf-1 inhibitors; shares compounds with Apaf-1 inh; AID 504614; reconstituted apoptosome, caspase-3 DEVD-Rh110 fluorescence; actives 25% (n = 1,800); inhibition, % at 20 µM;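 active = mean inhibition of at least 40% at 20 µM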
Rh110 interf inh – counter-screen for Apaf-1 inhibitors: fluorescence interference. shares compounds with Apaf-1 inh. Rh110 fluorescence interference, quenched caspase reaction. activation (fluorescence interference), % at 20 µM. 1,800 tested, under 10 active;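 active = signal rise of 40% or more at 20 µM, treated as a fluorescence artifact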
Apaf1 inh interf – counter-screen for Apaf-1 inhibitors: fluorescence interference, dose response; AID 588538; IC50, µM; fluorescence interference counterscreen, Apaf-1 assay format; shares compounds with Apaf-1 inh; 460 tested, under 10 active; call rule not given here
SENP8 conf – SENP8 (human) inhibition, single concentration confirmation | purified SENP8, Nedd8-AMC/pro-Nedd8 cleavage fluorescence, 30 min | inhibition, % at 25 µM | actives 15% (n = 1,400) | AID 624319 | shares compounds with SENP8 block-1; in the data active = inhibition mostly above about 39%, no sharp cut-off; inactive = mostly below about 34%
Hits are given with their value; . = inactive; ? = inconclusive; / = not tested or not shown.

SMILES | SENP7 block | UBC13 inh | SENP6 block | SENP8 block-1 | SENP8 block-2 | Apaf-1 inh | Apaf-1 inh conf | Rh110 interf inh | others
COc1ccc(C(=O)N2CCC(n3c(C)nc4cc(F)ccc43)CC2)cc1OC | . | . | . | . | . | . | / | /
O=C1C(C=NCCN2CCOCC2)=C(O)c2ccccc21 | . | . | . | . | . | . | / | /
O=c1c2sccc2[nH]c(=S)n1-c1ccccc1 | . | 64.6 | . | . | . | . | / | / | Casp3 UBC13 ctr=.;UBC13 conf=?
CC1(Oc2ccc3ccccc3c2)CCN(Cc2cccn2-c2nccs2)C1 (centres undefined) | / | / | / | . | / | / | / | /
CCOC(=O)[C@]12CCCC=C1N(Cc1cccc3ccccc13)C(=O)[C@H](CC(=O)N1CCN(C(=O)c3ccco3)CC1)C2 | / | / | / | . | / | / | / | /
C=CC(=O)Nc1ccc(N(C)c2ccnc(Nc3ccc(N4CCN(C)CC4)cc3)n2)cc1 | . | 85 | . | . | . | 62 | . | . | Casp3 UBC13 ctr=.;UBC13 conf=77
Cc1cc2ccccc2nc1-c1ccccc1F | / | / | / | . | / | / | / | /
CCc1nc2ccccc2c(C(=O)OCCN2C(=O)c3ccccc3C2=O)c1C | . | 52 | . | 42 | . | . | / | / | Casp3 UBC13 ctr=.;UBC13 conf=70;SENP8 conf=.
COCC(=O)O[C@]1(CCN(C)CCCc2nc3ccccc3[nH]2)CCc2cc(F)ccc2[C@@H]1C(C)C | . | 66.7 | . | . | . | 54.3 | . | . | Casp3 UBC13 ctr=.;UBC13 conf=60.2
COC(=O)c1nn(-c2ccc(OC)cc2)c(=O)cc1NN | . | . | . | 57 | . | 42 | . | . | SENP8 conf=.
COc1ccc(Cn2c(N)c(C#N)c3nc4ccccc4nc32)cc1 | . | . | . | . | . | 50.4 | . | .
O=C(NCCCN1CCCC1=O)c1cc(-c2ccc(F)cc2)nc2ccccc12 | . | . | . | . | . | . | / | /
CC(=O)N1N=C(c2ccc(C)cc2)OC1c1ccc(C)cc1 (centres undefined) | . | . | . | . | . | . | / | /
CCC[C@@H](CN1CCC[C@H]1CN1C(N)=NC[C@H]1C(C)C)N1C[C@@H](Cc2ccccc2)N(CCCC2CCCC2)C1=N | . | 65 | . | . | . | 46 | . | . | Casp3 UBC13 ctr=.;UBC13 conf=47
COc1ccc(C(=O)CNc2ccc(C)cc2C)cc1 | . | . | . | 54 | . | . | / | / | SENP8 conf=.
COC(=O)C1=C(C)N(Cc2ccccc2)C(=NCc2cccc(Cl)c2)N[C@H]1c1ccccc1 | . | 70 | . | . | . | 56 | . | . | Casp3 UBC13 ctr=.;UBC13 conf=67
Nc1ncnc2c1ccn2[C@H]1CN(Cc2ccc3c(c2)OCO3)C[C@@H](COC(=O)c2ccccc2)O1 | / | / | / | . | / | / | / | /
C=CCC[C@@H](Cc1ccc(F)cc1)C(=O)OC[C@@H]1CCCN1C(=O)[C@@H](CC=C)CC(=O)N(CCO)Cc1ccccc1 | . | . | . | . | . | 48.2 | . | .
COc1ccc(Nc2cc(C)nc(NCc3ccccc3)n2)cc1 | . | . | . | . | . | . | / | /
Cc1cccc(C)c1NC(=O)C1C(c2ccccc2)=Nc2ccccc2N1C(=O)c1cnccn1 (centres undefined) | / | / | / | . | / | / | / | /
c1ccc(-c2csc(-c3ccncc3)n2)cc1 | . | . | . | . | . | . | / | /
CN1CCN(Cc2nc3ccccc3c(=O)n2Cc2nc(-c3ccc([N+](=O)[O-])cc3)cs2)CC1 | . | 79 | . | 47 | . | . | / | / | Casp3 UBC13 ctr=.;UBC13 conf=57;SENP8 conf=.
Cc1ccc(NC(=O)Nc2nnc([C@H]3C[C@H](O)[C@@H](CO)O3)s2)cc1 | / | / | / | . | / | / | / | /
COc1ccc(C(=O)N2C=Cc3ccccc3C2C#N)cc1 (centres undefined) | / | / | / | 50 | / | / | / | / | SENP8 conf=74
N=c1n(Cc2ccccc2)c2ccccc2n1CC(O)COc1ccc(Cl)cc1Cl (centres undefined) | . | 65 | . | . | . | 52 | . | . | Casp3 UBC13 ctr=.;UBC13 conf=91
SMILES | SENP7 block | UBC13 inh | SENP6 block | SENP8 block-1 | SENP8 block-2 | Apaf-1 inh | Apaf-1 inh conf | Rh110 interf inh | others
Nc1ccc(C(=O)OCC(=O)NC(=O)c2ccccc2)cc1[N+](=O)[O-] | . | . | . | . | . | . | / | /
COc1ccc(NS(=O)(=O)c2ccc(C)c(NC(=O)CN3C(=O)NC4(CCCC4)C3=O)c2)cc1 | . | 106 | . | . | . | 82 | 58 | . | Casp3 UBC13 ctr=.;UBC13 conf=55;Apaf1 inh interf=.
Cc1ccc(-c2csc(NC(=O)CSc3nc4ccccc4c(=O)n3CCCN(C)C)n2)cc1 | . | 89.2 | . | . | . | . | / | / | Casp3 UBC13 ctr=.;UBC13 conf=93.9
CCCCCCCCOC(=O)c1c(CSC(=N)N)n(C)c2cc(Br)c(OC(C)=O)cc12 | . | 95.5 | . | . | . | . | / | / | Casp3 UBC13 ctr=.;UBC13 conf=113.7
O=C(Nc1nc(-c2ccc3c(c2)OCO3)cs1)C1COc2ccccc2O1 (centres undefined) | . | . | . | . | . | . | / | /
COc1ccc(-c2cc3c(=O)n(CC(=O)NCCCN4CCN(Cc5ccccc5)CC4)ncn3n2)cc1 | . | . | . | . | . | . | / | /
COc1ccc(CNC(=O)Cn2ccc(N)nc2=O)cc1 | . | . | . | 45.3 | . | . | / | / | SENP8 conf=.
COc1ccc(NC(=O)c2ccc(-c3ccc(-c4noc(C)n4)cc3C)cc2)cc1N1CCN(C)CC1 | . | 77.8 | . | . | . | 56.9 | . | . | Casp3 UBC13 ctr=.;UBC13 conf=.
O=C1C(=Cc2ccccc2Cl)CCc2ccccc21 | / | / | / | . | / | / | / | /
COc1ccccc1-c1cnc(C(O)c2ccc(Cl)cc2C)[nH]1 (centres undefined) | / | / | / | . | / | / | / | /
O=C(NCCNc1ccc([N+](=O)[O-])cc1C(F)(F)F)c1ccccc1F | . | . | . | 44 | . | . | / | / | SENP8 conf=.
CC[C@@H](C)[C@@H]1CN([C@@H](C)CN2CCC[C@H]2CN2C(N)=NC[C@@H]2Cc2ccccc2)C(=N)N1CCCC1CCCC1 | . | 70.9 | . | . | . | 61.6 | . | . | Casp3 UBC13 ctr=.;UBC13 conf=72.6
C/C(=N\Nc1ccc(S(N)(=O)=O)cc1[N+](=O)[O-])c1ccc2c(c1)OCO2 | / | / | / | 47.4 | / | / | / | / | SENP8 conf=.
O=C(CCNC(=O)N1CC(=O)Nc2ccccc21)NCc1ccccc1 | / | / | / | . | / | / | / | /
CCNC(=O)NC(=O)C(C)Sc1nc2ccccc2n1CC(C)C (centres undefined) | . | . | . | 42.2 | . | . | / | / | SENP8 conf=.

Bioassay records as filed in PubChem.
